Data set [1] concerns Mycobacterium tuberculosis. In words: Bactericidal activity against Mycobacterium tuberculosis in pulmonary tuberculosis patient assessed as reduction in sputum bacterial count at 25 mg/kg, po once daily measured after 7 days. It counts as functional. Put shortly: (§1)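 Hospitalized treatment-naïve smear-positive patients took oral doses once daily, observed, after breakfast. Sputum was pooled over 16 h overnight at baseline, after each of the 7 dosing days, and on the night after the first standard-therapy dose. Sputum was stirred, digested with dithiothreitol for 20 min at room temperature, and diluted 10-fold. Dilutions were plated in quadruplicate on selective 7H11 agar and counted after 3-4 weeks at 37°C at 20-200 colonies. The read-out was change in log10 CFU/ml from baseline, with a count of 0 set to log 0.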

Data set [2] in a line: AUC (0 to 24 hrs) in pulmonary tuberculosis patient at 400 mg/kg, po once daily for 7 days by liquid chromatography-MS/MS analysis. It counts as ADME, organism-based. The arrangement: time < 24 hr, dose 400 mg/kg, route oral. Conditions: human, plasma. Put shortly: (§2)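 Treatment-naïve, sputum smear-positive patients, hospitalized, took the drug orally once daily under direct observation within 30 min after breakfast. On day 7, heparinized plasma was drawn predose and at 1, 2, 3, 4, 5, 6, 8, 12 and 24 h for parent drug and M2 metabolite. Levels were measured by validated LC-MS/MS, and AUC0-24 was calculated noncompartmentally by the linear trapezoidal rule.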

Data set [3] can be described thus: Tmax in pulmonary tuberculosis patient at 100 […], po once daily for 7 days by liquid chromatography-MS/MS analysis. On the set-up: dose 100 mg/kg, route oral. Conditions: human, in vivo. It is filed as ADME, organism-based. Put shortly: (§3)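 Treatment-naïve smear-positive pulmonary TB patients, hospitalized; 7-day oral once-daily monotherapy, directly observed, within 30 min after breakfast. Heparinized plasma taken predose and 1, 2, 3, 4, 5, 6, 8, 12 and 24 h postdose on day 7, plus predose on days 5 and 6. Parent drug and N-monodesmethyl metabolite measured by validated LC-MS/MS. Noncompartmental parameters; AUC0-24 by linear trapezoidal rule.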

Data set [4] concerns Mycobacterium tuberculosis. The experiment in a line: Bactericidal activity against Mycobacterium tuberculosis in pulmonary tuberculosis patient assessed as reduction in sputum bacterial count at 100 […], po once daily measured after 6 days. It is filed as functional. Put shortly:
as §1

Data set [5] is described as follows: Cmax in pulmonary tuberculosis patient at 400 mg/kg, po once daily for 7 days by liquid chromatography-MS/MS analysis. It is filed as ADME, organism-based. The conditions noted are these: human, in vivo. On the set-up: dose 400 mg/kg, route oral. The essentials:
as §3

Data set [6] concerns Mycobacterium tuberculosis. In words: Bactericidal activity against Mycobacterium tuberculosis in pulmonary tuberculosis patient assessed as reduction in sputum bacterial count at 25 mg/kg, po once daily measured after 6 days. It is filed as functional. Put shortly:
as §1

Data set [7] deals with Mycobacterium tuberculosis. The experiment in a line: Bactericidal activity against Mycobacterium tuberculosis in pulmonary tuberculosis patient assessed as reduction in sputum bacterial count at 400 mg/kg, po once daily measured after 5 days. It is filed as functional. Put shortly: as §1
The subject of data set [8] is Mycobacterium tuberculosis. The experiment in a line: Bactericidal activity against Mycobacterium tuberculosis in pulmonary tuberculosis patient assessed as reduction in sputum bacterial count at 25 mg/kg, po once daily measured on day 8 after starting standard TB therapy. It counts as functional. The essentials: as §1
In data set [9] the test system is Mycobacterium tuberculosis. The experiment in a line: Bactericidal activity against Mycobacterium tuberculosis in pulmonary tuberculosis patient assessed as reduction in sputum bacterial count at 25 mg/kg, po once daily measured after 5 days. It counts as functional. The essentials:
as §1

Data set [10] deals with Mycobacterium tuberculosis. In words: Bactericidal activity against Mycobacterium tuberculosis in pulmonary tuberculosis patient assessed as reduction in sputum bacterial count at 100 […], po once daily measured after 4 days. It is filed as functional. The essentials: as §1
Data set [11] in a line: Cmax in pulmonary tuberculosis patient at 100 […], po once daily for 7 days by liquid chromatography-MS/MS analysis. The arrangement: dose 100 mg/kg, route oral. It counts as ADME, organism-based. Conditions: human, in vivo. Put shortly: as §3
Data set [12] relates to Mycobacterium tuberculosis. In words: Bactericidal activity against Mycobacterium tuberculosis in pulmonary tuberculosis patient assessed as reduction in sputum bacterial count at 100 […], po once daily measured after 7 days. It is filed as functional. Put shortly: as §1
In data set [13] the test system is Homo sapiens. The experiment in a line: Steady-state plasma concentration in pulmonary tuberculosis patient at 400 mg/kg, po once daily for 7 days by liquid chromatography-MS/MS analysis. The arrangement: dose 400 mg/kg, route oral. Conditions: in vivo, 168 h. It is filed as ADME, organism-based. The essentials:
as §3

Data set [14] concerns Mycobacterium tuberculosis. In words: Antimicrobial activity against drug-sensitive Mycobacterium tuberculosis. It is filed as functional.
Data set [15] concerns Mycobacterium tuberculosis. In words: Bactericidal activity against Mycobacterium tuberculosis in pulmonary tuberculosis patient assessed as reduction in sputum bacterial count at 400 mg/kg, po once daily measured after 3 days. It counts as functional. The essentials:
as §1

Data set [16] is described as follows: Drug uptake in pulmonary tuberculosis patient at 100 […], po once daily for 7 days by liquid chromatography-MS/MS analysis. It counts as ADME, organism-based. The conditions noted are these: human, in vivo, read-out: Drug uptake. The arrangement: dose 100 mg/kg, route oral. The essentials: as §3
The test system of data set [17] is Homo sapiens. In words: Cardiotoxicity in pulmonary tuberculosis patient assessed as increase in QT interval at 100 […], po once daily for 7 days. It is filed as toxicity, organism-based. The arrangement: dose 100 mg/kg, route oral. The conditions noted are these: in vivo, 168 h.
The subject of data set [18] is Mycobacterium tuberculosis. In words: Bactericidal activity against Mycobacterium tuberculosis in pulmonary tuberculosis patient assessed as reduction in sputum bacterial count at 100 […], po once daily measured after 5 days. It is filed as functional. The essentials:
as §1

Data set [19] is described as follows: AUC (0 to 24 hrs) in pulmonary tuberculosis patient at 100 […], po once daily for 7 days by liquid chromatography-MS/MS analysis. It is filed as ADME, organism-based. On the set-up: time < 24 hr, dose 100 mg/kg, route oral. Conditions: human, plasma. The essentials:
as §2

In data set [20] the test system is Homo sapiens. In words: Toxicity in pulmonary tuberculosis patient assessed as hemoptysis at 400 mg/kg, po once daily. It is filed as organism-based. The arrangement: dose 400 mg/kg, route oral. The conditions noted are these: in vivo.
Data set [21] has as its system Homo sapiens. The experiment in a line: Steady-state plasma concentration in pulmonary tuberculosis patient at 100 […], po once daily for 7 days by liquid chromatography-MS/MS analysis. Conditions: in vivo, 168 h. On the set-up: dose 100 mg/kg, route oral. It counts as ADME, organism-based. Put shortly:
as §3

Data set [22] deals with Mycobacterium tuberculosis. In words: Bactericidal activity against Mycobacterium tuberculosis in pulmonary tuberculosis patient assessed as reduction in sputum bacterial count at 25 […], po once daily measured after 4 days. It counts as functional. The essentials:
as §1

For data set [23], the system named is Mycobacterium tuberculosis. In words: Bactericidal activity against Mycobacterium tuberculosis in pulmonary tuberculosis patient assessed as reduction in sputum bacterial count at 100 […], po once daily measured after 1 day. It counts as functional. Put shortly: as §1
Data set [24] relates to Homo sapiens. In words: Cardiotoxicity in pulmonary tuberculosis patient assessed as increase in QT interval at 400 mg/kg, po once daily for 7 days. Conditions: in vivo, 168 h. It counts as toxicity, organism-based. The arrangement: dose 400 mg/kg, route oral.

The source of these data is ChEMBL document CHEMBL1275461, “Early bactericidal activity and pharmacokinetics of the diarylquinoline TMC207 in treatment of pulmonary tuberculosis” (Antimicrob Agents Chemother, 2008).

≈ marks a conversion by molar mass, not a printed value.

On to `COc1nc2ccc(Br)cc2cc1[C@@H](c1ccccc1)[C@@](O)(CCN(C)C)c1cccc2ccccc12` [BEDAQUILINE], for which the log10CFU/ml in data set [1] is -0.04; in data set [4], -0.09; in [6] it was -0.06; in data set [7], -0.45; in data set [8], -0.46; in [9] it was -0.09. Further, the log10CFU/ml was -0.24 in [10]; -0.26 in data set [12]; -0.31 in data set [15]; -0.13 in data set [18]; -0.22 in [22]; -0.11 in data set [23]. Further, the area under the curve (AUC) at 24 h in data set [2] was 64.8 µg·h/mL; in data set [19], 16.1 µg·h/mL. In addition, the time of peak concentration (Tmax) in [3] turned out to be 4 h. Besides, the results for the highest concentration (Cmax) in data set [5] and in data set [11] were 5.5 µg/mL and 1.21 µg/mL, respectively. The Css in data set [13] was determined as 2.696 µg/mL; in [21], 0.6677 µg/mL. Inhibition of growth in data set [14] (MIC) required 0.03 mg/L (≈ 0.054 µM). Further, the concentration at 168 h in [16] amounted to 0.391 µg/mL. Moreover, the Time turned out to be 7.1 ms in [17] and 18.8 ms in data set [24]. Moreover, in data set [20], the Activity was determined as 21.4%.
